Series [1] has as its system HT-29. The series can be described thus: Anti-necroptotic activity in human HT-29 cells assessed as inhibition of TNFalpha/SM-164/Z-VAD-fmk (TSZ)-induced necroptosis by measuring increase in cell viability measured after 12 hrs by celltiter-glo luminescent cell viability assay. Format: functional, cell-based. Conditions: for EC50: HT-29, 12 h. The gist of the method:
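HT-29 cells pretreated with test agent across a concentration range, then TNF-α (20 ng/mL), Smac mimetic (10 nM) and z-VAD-fmk (20 μM) for 12–16 h. CellTiter-Glo viability. EC50 ± SD from at least three independent experiments.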
(Cellular ATP, detected with luciferase, serves as a proxy for viable cell number.)

Series [2] relates to L929. The series can be described thus: Anti-necroptotic activity in mouse L929 cells assessed as inhibition of TNFalpha/Z-VAD-fmk (TZ)-induced necroptosis by measuring increase in cell viability measured after 12 hrs by celltiter-glo luminescent cell viability assay. The series is classed as functional, cell-based. Conditions: L929, 12 h. A digest of the protocol: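 Mouse L929 fibroblasts pretreated with test agent, then mouse TNF-α (20 ng/mL) plus z-VAD-fmk (20 μM). Incubation stated as 4 h in table footnote and 12 h in figure legend. CellTiter-Glo viability. EC50 ± SD from at least three independent repeats.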

Series [3] concerns HT-29. The series can be described thus: Anti-necroptotic activity in human HT-29 cells assessed as inhibition of TNFalpha/SM-164/Z-VAD-fmk (TSZ)-induced necroptosis by measuring increase in cell viability at 10 uM measured after 12 hrs by celltiter-glo luminescent cell viability assay. Format: functional, cell-based. A digest of the protocol:
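HT-29 cells in DMEM with 10% FBS at 37 °C, 5% CO2. Test agents at 10 μM, then TSZ stimulation for 12 h. Viability read by CellTiter-Glo luminescence.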

Series [4] concerns HT-29. The series can be described thus: Cytotoxicity against human HT-29 cells assessed as reduction in cell viability at 10 uM by MTT assay. Conditions: ht-29, 10 µM. Format: cell-based. (In general: Formazan colour is commonly taken as a measure of viable cells.)
In series [5] the test system is HT-29. Put plainly: Protection against TNFalpha/SM-164 (TS)-induced apoptosis in human HT-29 cells assessed as increase in cell viability at 0.08 to 10 uM measured after 20 hrs by celltiter-glo luminescent cell viability assay. Conditions: dose 0.08-10 µM. Format: functional, cell-based. A digest of the protocol:
(§1)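 HT-29 apoptosis induced by TNF-α 20 ng/mL plus Smac mimetic (20 h), or by TNF-α plus cycloheximide (24 h), with graded compound concentrations. Viability read by CellTiter-Glo luminescence; means ± S.D. of three independent experiments.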

The subject of series [6] is HT-29. Put plainly: Protection against TNFalpha/cycloheximide (TC)-induced apoptosis in human HT-29 cells assessed as increase in cell viability at 0.08 to 10 uM measured after 24 hrs by celltiter-glo luminescent cell viability assay. Format: functional, cell-based. Conditions: dose 0.08-10 µM. The gist of the method: as §1
The subject of series [7] is HT-29. Put plainly: Anti-necroptotic activity in human HT-29 cells assessed as inhibition of TNFalpha/SM-164/Z-VAD-fmk (TSZ)-induced necroptosis by measuring reduction in plasma membrane rupture at 5 uM preincubated for 30 mins followed by TSZ stimulation and measured after 12 hrs by phase contrast microscopic analysis. Format: functional, cell-based. Conditions: time 12.5 hrs. The gist of the method:
(§2)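 HT-29 cells pretreated with DMSO or compound, then stimulated with TNF-α, Smac mimetic and z-VAD-fmk for 12 h. Necrotic morphology (swelling, membrane rupture) viewed by phase contrast microscopy at 200×.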

Series [8] has as its system HT-29. The series can be described thus: Anti-necroptotic activity in human HT-29 cells assessed as inhibition of TNFalpha/SM-164/Z-VAD-fmk (TSZ)-induced necroptosis by measuring reduction in cell swelling at 5 uM preincubated for 30 mins followed by TSZ stimulation and measured after 12 hrs by phase contrast microscopic analysis. Format: functional, cell-based. Conditions: time 12.5 hrs. A digest of the protocol:
as §2

Series [9] deals with HT-29. Put plainly: Anti-necroptotic activity in human HT-29 cells assessed as inhibition of TNFalpha/SM-164/Z-VAD-fmk (TSZ)-induced necroptosis by measuring cell viability at 10 uM preincubated for 30 mins followed by TSZ stimulation and measured after 16 hrs by celltiter-glo luminescent cell viability assay relative to control. Format: functional. The settings on record: time 16.5 hrs. The gist of the method:
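HT-29 cells in DMEM with 10% FBS, 37 °C, 5% CO2. Compound pretreatment 30 min, then TNF-α 20 ng/mL, Smac mimetic and z-VAD-fmk 20 μM for 16 h. Viability by CellTiter-Glo luminescence, normalised to untreated control cells.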

The test system of series [10] is HT-29. The series can be described thus: Anti-necroptotic activity in human HT-29 cells assessed as inhibition of TNFalpha/cycloheximide/Z-VAD-fmk (TCZ)-induced necroptosis by measuring increase in cell viability measured after 16 hrs by celltiter-glo luminescent cell viability assay. The series is classed as functional, cell-based.
For series [11], the system named is Rattus norvegicus. The series can be described thus: Neuroprotective activity in middle cerebral artery occlusion-induced Sprague-Dawley rat model of ischemia-reperfusion injury assessed as reduction in cerebral infarct volume at 1 mg/kg by TTC staining based microscopic analysis relative to control. More on the design: scale not given: the % may be the effect or the level left. Format: functional.

Calls of active or inactive are those of the source. The calls are words filed in the database; no cut-off is given here.

Consider `CC1(C)CC[C@]2(C(=O)NCCNC(=O)OC(C)(C)C)CC[C@]3(C)[C@H](C(=O)C=C4[C@@]5(C)C=C(C#N)C(=O)C(C)(C)[C@@H]5CC[C@]43C)[C@@H]2C1`, for which the EC50 (usually the concentration at which the effect is half-maximal) came out at 2810 nM in series [1] and 1480 nM in series [2].

Take `CC1(C)CC[C@]2(C(=O)N[C@@H]3CCCc4ccccc43)CC[C@]3(C)[C@H](C(=O)C=C4[C@@]5(C)C=C(C#N)C(=O)C(C)(C)[C@@H]5CC[C@]43C)[C@@H]2C1`: the concentration for a half-maximal effect (EC50) came to 1910 nM in series [1] and 820 nM in series [2].

Consider `CCNC(=O)[C@]12CCC(C)(C)C[C@H]1[C@H]1C(=O)C=C3[C@@]4(C)C=C(C#N)C(=O)C(C)(C)[C@@H]4CC[C@@]3(C)[C@]1(C)CC2`, for which the results for the EC50 in [1] and in series [2] were 1380 nM and 4150 nM, respectively.

With `CC1(C)CC[C@]2(C(=O)n3ccnc3)CC[C@]3(C)[C@H](C(=O)C=C4[C@@]5(C)C=C(C#N)C(=O)C(C)(C)[C@@H]5CC[C@]43C)[C@@H]2C1`, the 50% effective concentration (EC50) in series [1] came to 2100 nM; in series [2], 1460 nM.

On to `COC(=O)/C=C/C(=O)OC`, for which, in [3], the inhibition entry is “inactive”.

`CC1(C)CC[C@]2(C(=O)O)CC[C@]3(C)[C@H](C(=O)C=C4[C@@]5(C)C=C(C#N)C(=O)C(C)(C)[C@@H]5CC[C@]43C)[C@@H]2C1` [BARDOXOLONE]: the results for the Activity result in series [4] and in series [9] were “Toxic” and above 100%, respectively. The outcome in [5] and in [6] was inactive. The inhibition entry in series [1] and in series [10] was “Dose-dependent effect” each time. Besides, the values for the EC50 in [1] and in series [2] were 1300 nM and above 10000 nM, respectively. In addition, the result in series [7] and in [8] was Active.

With `CC(C)c1cc(C(=O)N2Cc3ccc(CN4CCN(C)CC4)cc3C2)c(O)cc1O`, the inhibition result in [3] was “Active”.

Take `CC1(C)CC[C@]2(C(=O)NC3CCCCC3)CC[C@]3(C)[C@H](C(=O)C=C4[C@@]5(C)C=C(C#N)C(=O)C(C)(C)[C@@H]5CC[C@]43C)[C@@H]2C1`: the EC50 in series [1] is 1300 nM; in [2], above 10000 nM.

For the compound `C=CCNC1=C2C[C@@H](C)C[C@H](OC)[C@H](O)[C@@H](C)/C=C(\C)[C@H](OC(N)=O)[C@@H](OC)/C=C\C=C(/C)C(=O)NC(=CC1=O)C2=O`, in [3], the inhibition result was “Active”.

Consider `COC(=O)[C@]12CCC(C)(C)C[C@H]1[C@H]1C(=O)C=C3[C@@]4(C)C=C(C#N)C(=O)C(C)(C)[C@@H]4CC[C@@]3(C)[C@]1(C)CC2` [BARDOXOLONE METHYL], for which the concentration giving a half-maximal response (EC50) in series [1] was 4340 nM; in series [2], above 10000 nM.

Turning to `CC1(C)CC[C@]2(C(=O)NCc3ccccc3)CC[C@]3(C)[C@H](C(=O)C=C4[C@@]5(C)C=C(C#N)C(=O)C(C)(C)[C@@H]5CC[C@]43C)[C@@H]2C1`, the EC50 in [1] turned out to be 1630 nM; in series [2], 1030 nM.

Regarding `CC1(C)CC[C@]2(C(=O)O)[C@H](O)C[C@]3(C)C(=CC[C@@H]4[C@@]5(C)CC[C@H](O)C(C)(C)[C@@H]5CC[C@]43C)[C@@H]2C1`, the concentration for a half-maximal effect (EC50) in [1] is above 10000 nM.

For `CC1(C)CC[C@]2(C(=O)N[C@H]3CCCc4ccccc43)CC[C@]3(C)[C@H](C(=O)C=C4[C@@]5(C)C=C(C#N)C(=O)C(C)(C)[C@@H]5CC[C@]43C)[C@@H]2C1`, the EC50 in series [1] turned out to be 1810 nM; in series [2], 620 nM.

Consider `CC1(C)CC[C@]2(C(=O)O)CC[C@]3(C)C(=CC[C@@H]4[C@@]5(C)CC[C@H](O)C(C)(C)[C@@H]5CC[C@]43C)[C@@H]2C1` [OLEANOLIC_ACID], for which the EC50 in [1] is above 10000 nM.

Take `COCCOC(=O)C1=C(C)NC(C)=C(C(=O)OC(C)C)C1c1cccc([N+](=O)[O-])c1` (stereo not drawn) [NIMODIPINE]: in series [11], the Activity was found to be 26.8%.

For `Cc1ccc(Nc2nccc(N(C)c3ccc4c(C)n(C)nc4c3)n2)cc1S(N)(=O)=O` [PAZOPANIB], the Activity in series [9] was above 80%.

`CC1(C)CC[C@]2(C(=O)n3cnc(-c4ccccn4)c3)CC[C@]3(C)[C@H](C(=O)C=C4[C@@]5(C)C=C(C#N)C(=O)C(C)(C)[C@@H]5CC[C@]43C)[C@@H]2C1`: the figures for the EC50 in series [1] and in series [2] were 290 nM and 610 nM, respectively.

In the case of `COC(=O)[C@@]12OC[C@]34[C@H]([C@@H](O)[C@@H]1O)[C@@]1(C)CC(=O)C(O)=C(C)[C@@H]1C[C@H]3OC(=O)[C@H](OC(=O)C=C(C)C)[C@@H]24`, in series [3], the inhibition result is “inactive”.

With `CC1(C)CC[C@]2(NC(=O)C(C)(F)F)CC[C@]3(C)[C@H](C(=O)C=C4[C@@]5(C)C=C(C#N)C(=O)C(C)(C)[C@@H]5CC[C@]43C)[C@@H]2C1` [OMAVELOXOLONE], the results for the EC50 in [1] and in series [2] were 1410 nM and 5250 nM, respectively.

The values are drawn from ChEMBL document CHEMBL4732104, “Discovery of bardoxolone derivatives as novel orally active necroptosis inhibitors” (Eur J Med Chem, 2021).
